ChEMBL document CHEMBL1126653, “Structure-function studies of amphiphilic antibacterial peptides” (1993)
Values after ≈ are worked out from the molar mass of the structure shown. Peptide text beside a SMILES is read from it.

Assays:
Pseudomonas aeruginosa [1] = assay: Compound tested for in vitro susceptibility against ATCC strain 27853 of Pseudomonas aeruginosa; type: functional; conditions: ATCC 27853
Procedure, shortened: (§1)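 Microbroth dilution in Tryptic Soy Broth; inoculum 5×10^5 CFU/mL; plates incubated at 37 °C for 18-20 h; value reported as minimal inhibitory concentration (µg/mL).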

Escherichia coli = assay: Compound tested for in vitro susceptibility against ATCC strain 25922 of Escherichia coli; type: functional; conditions: ATCC25922; procedure, shortened: as §1
Staphylococcus aureus [2] = assay: Compound tested for in vitro susceptibility against ATCC strain 29213 of Staphylococcus aureus; type: functional; procedure, shortened: as §1
Pseudomonas aeruginosa [3] = assay: Compound tested for the antimicrobial activity against Pseudomonas aeruginosa strain 8; type: functional; procedure, shortened: as §1
[4] = tested on: Salmonella enterica subsp. enterica serovar Anatum; assay: Compound tested for the antimicrobial activity against S. a natum; type: functional, salmoneila onotum; procedure, shortened: as §1
Pseudomonas aeruginosa [5] = assay: Compound tested for the antimicrobial activity against Pseudomonas aeruginosa strain 9; type: functional; procedure, shortened: as §1
Pseudomonas aeruginosa [6] = assay: Compound tested for the antimicrobial activity against Pseudomonas aeruginosa strain 5; type: functional; procedure, shortened: as §1
Staphylococcus aureus [7] = assay: Compound tested for the activity against Staphylococcus aureus strain 9; type: functional; procedure, shortened: as §1
Pseudomonas aeruginosa [8] = assay: Compound tested for the antimicrobial activity against Pseudomonas aeruginosa strain 1; type: functional; procedure, shortened: as §1
Enterobacter cloacae [9] = assay: Compound tested for the antimicrobial activity against Enterobacter cloacae ROS; type: functional
Procedure, shortened: (§2)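 MIC by microbroth dilution in Tryptic Soy Broth; inoculum 5×10^5 CFU/mL; plates incubated 18-20 h at 37 °C; assay pH approximately 7.4.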

[10] = Hemolytic activity towards human erythrocytes is evaluated for magainin 2 at peptide concentration of 100 µg/mL; type: functional
Procedure, shortened: (§3)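 Washed human erythrocytes from healthy volunteers (3 mL packed cells, PBS pH 7.4 washes, diluted to 20 mL) exposed to peptide in PBS at 25-200 µg/mL, 30 min at 37 °C; supernatant absorbance at 576 nm after centrifugation; 0.1% Triton X-100 taken as 100% hemolysis; duplicates.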

[11] = tested on: Acinetobacter calcoaceticus subsp. anitratus; assay: Compound tested for the antimicrobial activity against Acinetobacter anitratus; type: functional, aeinetobacter anitrotap; procedure, shortened: as §2
Staphylococcus aureus [12] = assay: Compound tested for the activity against Staphylococcus aureus strain ATCC 28953; type: functional; procedure, shortened: as §1
Staphylococcus aureus [13] = assay: Compound tested for the activity against Staphylococcus aureus strain 2; type: functional; procedure, shortened: as §1
[14] = Hemolytic activity towards human erythrocytes is evaluated for magainin 2 at peptide concentration of 50 µg/mL; type: functional; procedure, shortened: as §3
Staphylococcus aureus [15] = assay: Compound tested for the activity against Staphylococcus aureus strain 11; type: functional; procedure, shortened: as §1
Staphylococcus aureus [16] = assay: Compound tested for the activity against Staphylococcus aureus strain 5; type: functional; procedure, shortened: as §1
Staphylococcus aureus [17] = assay: Compound tested for the activity against Staphylococcus aureus strain 7; type: functional; procedure, shortened: as §1
Pseudomonas aeruginosa [18] = assay: Compound tested for the antimicrobial activity against Pseudomonas aeruginosa strain 3; type: functional; procedure, shortened: as §1
Staphylococcus aureus [19] = assay: Compound tested for the activity against Staphylococcus aureus strain 8; type: functional; procedure, shortened: as §1
Pseudomonas aeruginosa [20] = assay: Compound tested for the antimicrobial activity against Pseudomonas aeruginosa strain 2; type: functional; procedure, shortened: as §1
Pseudomonas aeruginosa [21] = assay: Compound tested for the antimicrobial activity against Pseudomonas aeruginosa strain 6; type: functional; procedure, shortened: as §1
Pseudomonas aeruginosa [22] = assay: Compound tested for the antimicrobial activity against Pseudomonas aeruginosa strain 7; type: functional; procedure, shortened: as §1
Klebsiella pneumoniae = assay: Compound tested for the antimicrobial activity against Klebsiella pneumoniae; type: functional; procedure, shortened: as §2
Pseudomonas aeruginosa [23] = assay: Compound tested for the antimicrobial activity against Pseudomonas aeruginosa strain 10; type: functional; procedure, shortened: as §1
Staphylococcus aureus [24] = assay: Compound tested for the activity against Staphylococcus aureus strain 6; type: functional; procedure, shortened: as §1
Pseudomonas aeruginosa [25] = assay: Compound tested for the antimicrobial activity against Pseudomonas aeruginosa strain ATCC 25916; type: functional; procedure, shortened: as §1
[26] = Hemolytic activity towards human erythrocytes is evaluated for magainin 2 at peptide concentration of 25 ug/mL; type: functional; procedure, shortened: as §3
Proteus mirabilis = assay: Compound tested for the antimicrobial activity against Proteus mirabilis; type: functional; procedure, shortened: as §1
Pseudomonas aeruginosa [27] = assay: Compound tested for the antimicrobial activity against Pseudomonas aeruginosa strain 4; type: functional; procedure, shortened: as §1
Pseudomonas aeruginosa [28] = assay: Compound tested for the antimicrobial activity against Pseudomonas aeruginosa strain 11; type: functional; procedure, shortened: as §1
Enterobacter cloacae [29] = assay: Compound tested for the antimicrobial activity against Enterobacter cloacae; type: functional; procedure, shortened: as §1
Staphylococcus aureus [30] = assay: Compound tested for the activity against Staphylococcus aureus strain 1; type: functional; procedure, shortened: as §1
[31] = Hemolytic activity towards human erythrocytes is evaluated for magainin 2 at peptide concentration of 200 µg/mL; type: functional; procedure, shortened: as §3
Staphylococcus aureus [32] = assay: Compound tested for the activity against Staphylococcus aureus strain 3; type: functional; procedure, shortened: as §1
Staphylococcus aureus [33] = assay: Compound tested for the activity against Staphylococcus aureus strain 10; type: functional; procedure, shortened: as §1
Staphylococcus aureus [34] = assay: Compound tested for the activity against Staphylococcus aureus strain 4; type: functional; procedure, shortened: as §1
Shigella flexneri = assay: Compound tested for the antimicrobial activity against Shigella flexneri; type: functional; procedure, shortened: as §2

Structure (SMILES) | MIC (Pseudomonas aeruginosa [1]) | MIC (Escherichia coli) | MIC (Staphylococcus aureus [2]) | MIC (Pseudomonas aeruginosa [3]) | MIC [4] | MIC (Pseudomonas aeruginosa [5]) | MIC (Pseudomonas aeruginosa [6]) | MIC (Staphylococcus aureus [7]) | MIC (Pseudomonas aeruginosa [8]) | MIC (Enterobacter cloacae [9]) | Hemolysis [10] | MIC [11] | MIC (Staphylococcus aureus [12]) | MIC (Staphylococcus aureus [13]) | Hemolysis [14] | MIC (Staphylococcus aureus [15]) | MIC (Staphylococcus aureus [16]) | MIC (Staphylococcus aureus [17]) | Hemolysis [26] | Hemolysis [31] | other results
CC(C)C[C@H](NC(=O)[C@H](C)NC(=O)[C@H](CCCCN)NC(=O)[C@H](C)NC(=O)[C@H](CC(C)C)NC(=O)[C@H](CCCCN)NC(=O)[C@H](C)NC(=O)[C@H](CC(C)C)NC(=O)[C@H](CCCCN)NC(=O)[C@H](CCCCN)NC(=O)[C@H](C)NC(=O)[C@H](CC(C)C)NC(=O)[C@H](CCCCN)NC(=O)[C@H](CCCCN)NC(=O)[C@H](C)NC(=O)[C@H](CC(C)C)NC(=O)[C@@H](N)CCCCN)C(=O)O (H-KLAKKLAKKLAKLAKAL-OH) | 50 µg/mL (≈ 27.2 µM) | 25 µg/mL (≈ 13.6 µM) | 200 µg/mL (≈ 109 µM) | – | – | – | – | – | – | – | – | – | – | – | – | – | – | – | – | – | –
CC(C)C[C@H](NC(=O)[C@H](CCCCN)NC(=O)[C@H](CC(C)C)NC(=O)[C@H](Cc1ccccc1)NC(=O)[C@H](CCCCN)NC(=O)[C@H](CCCCN)NC(=O)[C@H](C)NC(=O)[C@H](Cc1ccccc1)NC(=O)[C@H](CCCCN)NC(=O)[C@H](CCCCN)NC(=O)[C@H](Cc1ccccc1)NC(=O)[C@H](CC(C)C)NC(=O)[C@@H](N)CCCCN)C(=O)N[C@@H](Cc1ccccc1)C(=O)N[C@@H](CCCCN)C(=O)N[C@@H](C)C(=O)N[C@@H](Cc1c[nH]c2ccccc12)C(=O)O (H-KLFKKFAKKFLKLFKAW-OH) | 12.5 µg/mL (≈ 5.76 µM) | 6.25 µg/mL (≈ 2.88 µM) | – | 12.5 µg/mL (≈ 5.76 µM) | 12.5 µg/mL (≈ 5.76 µM) | > 100 µg/mL | 12.5 µg/mL (≈ 5.76 µM) | 50 µg/mL (≈ 23 µM) | 6.25 µg/mL (≈ 2.88 µM) | 12.5 µg/mL (≈ 5.76 µM) | 26% | 6.25 µg/mL (≈ 2.88 µM) | 25 µg/mL (≈ 11.5 µM) | 25 µg/mL (≈ 11.5 µM) | 15% | 25 µg/mL (≈ 11.5 µM) | 50 µg/mL (≈ 23 µM) | 25 µg/mL (≈ 11.5 µM) | 5% | 40% | MIC (Pseudomonas aeruginosa [18]): 6.25 µg/mL (≈ 2.88 µM); MIC (Staphylococcus aureus [19]): 25 µg/mL (≈ 11.5 µM); MIC (Pseudomonas aeruginosa [20]): 12.5 µg/mL (≈ 5.76 µM); MIC (Pseudomonas aeruginosa [21]): 25 µg/mL (≈ 11.5 µM); MIC (Pseudomonas aeruginosa [22]): 6.25 µg/mL (≈ 2.88 µM); MIC (Klebsiella pneumoniae): 12.5 µg/mL (≈ 5.76 µM); MIC (Pseudomonas aeruginosa [23]): 50 µg/mL (≈ 23 µM); MIC (Staphylococcus aureus [24]): 25 µg/mL (≈ 11.5 µM); MIC (Pseudomonas aeruginosa [25]): 3.12 µg/mL (≈ 1.44 µM); MIC (Proteus mirabilis): > 100 µg/mL; MIC (Pseudomonas aeruginosa [27]): 12.5 µg/mL (≈ 5.76 µM); MIC (Pseudomonas aeruginosa [28]): 25 µg/mL (≈ 11.5 µM); MIC (Enterobacter cloacae [29]): 6.25 µg/mL (≈ 2.88 µM); MIC (Staphylococcus aureus [30]): 3.12 µg/mL (≈ 1.44 µM); MIC (Staphylococcus aureus [32]): 25 µg/mL (≈ 11.5 µM); MIC (Staphylococcus aureus [33]): 25 µg/mL (≈ 11.5 µM); MIC (Staphylococcus aureus [34]): 25 µg/mL (≈ 11.5 µM); MIC (Shigella flexneri): 3.12 µg/mL (≈ 1.44 µM)
CC(C)C[C@H](NC(=O)[C@H](CCCCN)NC(=O)[C@H](CC(C)C)NC(=O)[C@H](Cc1c[nH]c2ccccc12)NC(=O)[C@H](CCCCN)NC(=O)[C@H](CCCCN)NC(=O)[C@H](C)NC(=O)[C@H](Cc1c[nH]c2ccccc12)NC(=O)[C@H](CCCCN)NC(=O)[C@H](CCCCN)NC(=O)[C@H](Cc1c[nH]c2ccccc12)NC(=O)[C@H](CC(C)C)NC(=O)[C@@H](N)CCCCN)C(=O)N[C@@H](Cc1c[nH]c2ccccc12)C(=O)N[C@@H](CCCCN)C(=O)N[C@@H](C)C(=O)N[C@@H](Cc1c[nH]c2ccccc12)C(=O)O (H-KLWKKWAKKWLKLWKAW-OH) | 3.12 µg/mL (≈ 1.34 µM) | 6.25 µg/mL (≈ 2.68 µM) | 50 µg/mL (≈ 21.5 µM) | 12.5 µg/mL (≈ 5.37 µM) | 12.5 µg/mL (≈ 5.37 µM) | > 100 µg/mL | 12.5 µg/mL (≈ 5.37 µM) | 25 µg/mL (≈ 10.7 µM) | 6.25 µg/mL (≈ 2.68 µM) | 25 µg/mL (≈ 10.7 µM) | 31% | 3.12 µg/mL (≈ 1.34 µM) | 25 µg/mL (≈ 10.7 µM) | 6.25 µg/mL (≈ 2.68 µM) | 18% | 25 µg/mL (≈ 10.7 µM) | 12.5 µg/mL (≈ 5.37 µM) | 25 µg/mL (≈ 10.7 µM) | 10% | 55% | MIC (Pseudomonas aeruginosa [18]): 12.5 µg/mL (≈ 5.37 µM); MIC (Staphylococcus aureus [19]): 25 µg/mL (≈ 10.7 µM); MIC (Pseudomonas aeruginosa [20]): 3.12 µg/mL (≈ 1.34 µM); MIC (Pseudomonas aeruginosa [21]): > 100 µg/mL; MIC (Pseudomonas aeruginosa [22]): 12.5 µg/mL (≈ 5.37 µM); MIC (Klebsiella pneumoniae): 12.5 µg/mL (≈ 5.37 µM); MIC (Pseudomonas aeruginosa [23]): 25 µg/mL (≈ 10.7 µM); MIC (Staphylococcus aureus [24]): 12.5 µg/mL (≈ 5.37 µM); MIC (Pseudomonas aeruginosa [25]): 3.12 µg/mL (≈ 1.34 µM); MIC (Proteus mirabilis): > 100 µg/mL; MIC (Pseudomonas aeruginosa [27]): 12.5 µg/mL (≈ 5.37 µM); MIC (Pseudomonas aeruginosa [28]): > 100 µg/mL; MIC (Enterobacter cloacae [29]): < 0.39 µg/mL; MIC (Staphylococcus aureus [30]): 12.5 µg/mL (≈ 5.37 µM); MIC (Staphylococcus aureus [32]): 25 µg/mL (≈ 10.7 µM); MIC (Staphylococcus aureus [33]): 25 µg/mL (≈ 10.7 µM); MIC (Staphylococcus aureus [34]): 12.5 µg/mL (≈ 5.37 µM); MIC (Shigella flexneri): 3.12 µg/mL (≈ 1.34 µM)
CC(C)C[C@H](NC(=O)[C@H](CCCCN)NC(=O)[C@H](CCCCN)NC(=O)[C@H](Cc1c[nH]c2ccccc12)NC(=O)[C@@H](N)CCCCN)C(=O)N[C@@H](C)C(=O)N[C@@H](CCCCN)C(=O)N[C@@H](CCCCN)C(=O)N[C@@H](Cc1c[nH]c2ccccc12)C(=O)O (H-KWKKLAKKW-OH) | 12.5 µg/mL (≈ 10.3 µM) | 25 µg/mL (≈ 20.6 µM) | 25 µg/mL (≈ 20.6 µM) | – | – | – | – | – | – | – | 0% | – | – | – | 0% | – | – | – | 0% | 0% | –
